In paper PMC10499415 (Clinical and Translational Science, 2023):
Where two headings read alike, the source gives them in different places.

Experiments:
[1] = Phase I hepatic impairment study: safety and tolerability; assay type: in vivo, human
Method in brief: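 Adults with chronic, stable hepatic impairment graded by Child-Pugh score (mild 5–6, moderate 7–9, severe 10–15), plus healthy controls matched on age, BMI and sex. All received a single oral 20 mg dose of test compound with ~240 mL water after an overnight fast of ≥10 h. Inpatient from day −1 to day 4, with repeated clinical and laboratory safety evaluations through day 4. AEs were queried by contact ~14 days post-dose.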

[2] = for AUC0–24 GMR (90% CI) / AUC0–inf GMR (90% CI) / C max GMR (90% CI): GMR = 100 × (test/reference); for increase in AUC0–inf compared with matched controls / increase in C max compared with matched controls: single oral 20 mg
[3] = design: AUC0–t / AUC0–inf: unit not given beside the values; conditions: cited from earlier work
[4] = design: unit not given beside the values; conditions: subjects who received futibatinib alone; cited from earlier work
cytochrome P450 (CYP450) = conditions: in vitro; cited from earlier work
[5] = cited from earlier work
clinical = conditions: human, in vivo, po, 20 mg, T max
[6] = cited from earlier work; remark: listed apart in the source
[7] = healthy male adults; cited from earlier work
[8] = hepatic impairment groups vs overall healthy control group, range over groups
[9] = mild HI vs matched healthy control
[10] = mild HI vs overall healthy control cohort
[11] = moderate HI vs matched healthy control
[12] = moderate HI vs overall healthy control cohort
[13] = severe HI vs matched healthy control
[14] = severe HI vs overall healthy control cohort
[15] = healthy subjects, fasted conditions

C=CC(=O)N1CC[C@H](n2nc(C#Cc3cc(OC)cc(OC)c3)c3c(N)ncnc32)C1 [futibatinib, Futibatinib]
laboratory results ([1]; all cohorts): No unexpected findings or remarkable trends | study discontinuations due to TEAEs ([1]; all cohorts): no study discontinuations | total TEAEs reported (all grade 1) ([1]; all cohorts, 38 participants): four | participants reporting TEAEs ([1]; moderate hepatic impairment cohort): No participants | participants reporting TEAEs ([1]; severe hepatic impairment cohort): No participants | tolerability ([1]; single oral 20 mg, all groups): well‐tolerated | geometric mean C max greater than in corresponding matched healthy control group ([2]; across the hepatic impairment groups): 10%–43% | geometric mean AUC greater than in corresponding matched healthy control group ([2]; across the hepatic impairment groups, AUC0–24, AUC0–t, AUC0–inf): 17%–21% | mean percentage of AUC0–inf extrapolated ([2]; all groups): < 2% | GMRs for AUC [2, 8]: 85.9% to 122.5% | GMRs for C max [2, 8]: 113.5% to 117.9% | AUC0–24 GMR (90% CI) [2, 9]: 121.19 (74.27–197.74) % | AUC0–inf GMR (90% CI) [2, 9]: 120.79 (73.89–197.47) % | C max GMR (90% CI) [2, 9]: 142.53 (103.42–196.44) % | AUC0–24 GMR (90% CI) [2, 10]: 85.92 (54.94–134.38) % | AUC0–inf GMR (90% CI) [2, 10]: 85.66 (54.70–134.15) % | C max GMR (90% CI) [2, 10]: 113.52 (82.50–156.21) % | increase in futibatinib exposure versus healthy matched controls ([2]; mild hepatic impairment): 21%–43% | increase in AUC0–inf compared with matched controls ([2]; mild hepatic impairment): 21% | increase in C max compared with matched controls ([2]; mild hepatic impairment): 43% | AUC0–24 GMR (90% CI) [2, 11]: 119.62 (54.08–264.61) % | AUC0–inf GMR (90% CI) [2, 11]: 119.61 (53.90–265.45) % | C max GMR (90% CI) [2, 11]: 114.85 (75.38–175.00) % | AUC0–24 GMR (90% CI) [2, 12]: 122.20 (64.51–231.48) % | AUC0–inf GMR (90% CI) [2, 12]: 122.49 (64.50–232.63) % | C max GMR (90% CI) [2, 12]: 117.90 (82.04–169.44) % | increase in futibatinib exposure versus healthy matched controls ([2]; moderate hepatic impairment): 15%–20% | increase in AUC0–inf compared with matched controls ([2]; moderate hepatic impairment): 20% | increase in C max compared with matched controls ([2]; moderate hepatic impairment): 15% | AUC0–24 GMR (90% CI) [2, 13]: 116.91 (57.52–237.60) % | AUC0–inf GMR (90% CI) [2, 13]: 118.23 (57.79–241.87) % | C max GMR (90% CI) [2, 13]: 109.64 (66.62–180.44) % | AUC0–24 GMR (90% CI) [2, 14]: 117.62 (67.44–205.13) % | AUC0–inf GMR (90% CI) [2, 14]: 118.57 (67.46–208.38) % | C max GMR (90% CI) [2, 14]: 117.78 (87.42–158.68) % | increase in AUC0–inf compared with matched controls ([2]; severe hepatic impairment): 18% | increase in C max compared with matched controls ([2]; severe hepatic impairment): 10% | increase in futibatinib exposure versus healthy matched controls ([2]; severe mild hepatic impairment (so in the source)): 10%–18% | median T max ([3]; fed conditions): 4.0 h | bioavailability lower under fed versus fasted conditions ([3]; fed versus fasted): 11.2% | AUC0–inf [3, 15]: 625.7 | AUC0–t [3, 15]: 617.8 | AUC0–inf [4]: 941 | AUC0–t [4]: 934.0 | contribution of CYP450–related metabolism to the overall metabolism (cytochrome P450 (CYP450)): ~ 50% | impact of futibatinib on the PKs of CYP3A substrates [5]: no impact | futibatinib exposure increase ([5]; co‐administered with itraconazole): 40%–50% | futibatinib exposure decrease ([5]; co‐administered with rifampin): 50%–60% | Tmax (clinical): 1.75 h | accumulation ([6]; after repeat once daily doses): no accumulation | mean half‐life ([6]; patients with cancer and healthy subjects): ~ 3 h | dose proportionality of exposure ([6]; up to 80 mg): Dose‐proportional exposure increases | total amount of unchanged futibatinib in urine and feces [7]: negligible
